{"source": "ChEMBL document CHEMBL5724801", "about": "“EUbOPEN Chemogenomics Library - Multiplex” (2024)", "key": {"HEK-293T": {"test_system": "HEK-293T", "assay": "Multiplex assay against HEK293T", "type": "toxicity, cell-based", "conditions": "human", "how_it_was_run": "(§1)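 Per cents of healthy-nucleus cells form the tubulin, mitochondrial-mass and membrane-permeability phenotype values. Live cells were stained at seeding with Hoechst33342, BioTracker Green Microtubule Cytoskeleton Dye, MitoTracker Red and Annexin V Alexa Fluor 680. After compound addition they were imaged on a CQ1 microscope at 37°C and 5% CO2, and CellPathfinder machine-learning gating split them into Hoechst high-intensity objects or normal cells, normal cells into healthy, pyknosed or fragmented nuclei, and pyknosed cells into mitotic or apoptotic.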"}, "U2OS": {"test_system": "U2OS", "assay": "Multiplex assay against U2OS", "type": "toxicity, cell-based", "conditions": "human", "how_it_was_run": "as §1"}, "[1]": {"conditions": "24 h, 10 µM, compound concentration 10 uM"}, "[2]": {"conditions": "48 h, 1 µM, compound concentration 1 uM"}, "[3]": {"conditions": "48 h, 10 µM, compound concentration 10 uM"}, "[4]": {"conditions": "12 h, 1 µM, compound concentration 1 uM"}, "[5]": {"conditions": "12 h, 10 µM, compound concentration 10 uM"}, "[6]": {"conditions": "24 h, 1 µM, compound concentration 1 uM"}}, "note": "Several values for one entry are separate records, joined by “and”; a condition that tells them apart may be missing. Equal values may be shown once."}
{"compound": "OCCCNc1cc(-c2ccnc(Nc3cccc(Cl)c3)n2)ccn1", "values": [{"measurement": "Population Apoptotic (%)", "setting": "HEK-293T; [1]", "value": "71% and 78%"}, {"measurement": "Population Fragmented Nuclei (%)", "setting": "HEK-293T; [1]", "value": "16% and 15%"}, {"measurement": "Population Healthy Nuclei (%)", "setting": "HEK-293T; [1]", "value": "44% and 54%"}, {"measurement": "Population Hoechst High Intensity Objects (%)", "setting": "HEK-293T; [1]", "value": "41% and 45%"}, {"measurement": "Population Membrane Permeable-Phenotype (%)", "setting": "HEK-293T; [1]", "value": "0% and 3%"}, {"measurement": "Population Mitochondria Different-Phenotype (%)", "setting": "HEK-293T; [1]", "value": "85% and 91%"}, {"measurement": "Population Mitotic Cells (%)", "setting": "HEK-293T; [1]", "value": "28% and 21%"}, {"measurement": "Population Normal (%)", "setting": "HEK-293T; [1]", "value": "58% and 54%"}, {"measurement": "Population Pyknosed Nuclei (%)", "setting": "HEK-293T; [1]", "value": "38% and 29%"}, {"measurement": "Population Tubulin-Different-Phenotype (%)", "setting": "HEK-293T; [1]", "value": "88% and 82%"}, {"measurement": "Total Cell Count", "setting": "HEK-293T; [1]", "value": "237 and 207"}, {"measurement": "Population Apoptotic (%)", "setting": "HEK-293T; [2]", "value": "82% and 61%"}, {"measurement": "Population Fragmented Nuclei (%)", "setting": "HEK-293T; [2]", "value": "12% and 17%"}, {"measurement": "Population Healthy Nuclei (%)", "setting": "HEK-293T; [2]", "value": "51% and 65%"}, {"measurement": "Population Hoechst High Intensity Objects (%)", "setting": "HEK-293T; [2]", "value": "18% and 21%"}, {"measurement": "Population Membrane Permeable-Phenotype (%)", "setting": "HEK-293T; [2]", "value": "1% and 0%"}, {"measurement": "Population Mitochondria Different-Phenotype (%)", "setting": "HEK-293T; [2]", "value": "88% and 84%"}, {"measurement": "Population Mitotic Cells (%)", "setting": "HEK-293T; [2]", "value": "17% and 38%"}, {"measurement": "Population Normal (%)", "setting": "HEK-293T; [2]", "value": "81% and 78%"}, {"measurement": "Population Pyknosed Nuclei (%)", "setting": "HEK-293T; [2]", "value": "35% and 17%"}, {"measurement": "Population Tubulin-Different-Phenotype (%)", "setting": "HEK-293T; [2]", "value": "68% and 59%"}, {"measurement": "Total Cell Count", "setting": "HEK-293T; [2]", "value": "232 and 193"}, {"measurement": "Population Apoptotic (%)", "setting": "HEK-293T; [3]", "value": "71% and 83%"}, {"measurement": "Population Fragmented Nuclei (%)", "setting": "HEK-293T; [3]", "value": "16% and 25%"}, {"measurement": "Population Healthy Nuclei (%)", "setting": "HEK-293T; [3]", "value": 46, "unit": "%"}, {"measurement": "Population Hoechst High Intensity Objects (%)", "setting": "HEK-293T; [3]", "value": "57% and 56%"}, {"measurement": "Population Membrane Permeable-Phenotype (%)", "setting": "HEK-293T; [3]", "value": "1% and 8%"}, {"measurement": "Population Mitochondria Different-Phenotype (%)", "setting": "HEK-293T; [3]", "value": "78% and 85%"}, {"measurement": "Population Mitotic Cells (%)", "setting": "HEK-293T; [3]", "value": "28% and 16%"}, {"measurement": "Population Normal (%)", "setting": "HEK-293T; [3]", "value": "42% and 43%"}, {"measurement": "Population Pyknosed Nuclei (%)", "setting": "HEK-293T; [3]", "value": "37% and 28%"}, {"measurement": "Population Tubulin-Different-Phenotype (%)", "setting": "HEK-293T; [3]", "value": "76% and 79%"}, {"measurement": "Total Cell Count", "setting": "HEK-293T; [3]", "value": "262 and 238"}, {"measurement": "Population Apoptotic (%)", "setting": "U2OS; [4]", "value": "88% and 80%"}, {"measurement": "Population Fragmented Nuclei (%)", "setting": "U2OS; [4]", "value": "38% and 27%"}, {"measurement": "Population Healthy Nuclei (%)", "setting": "U2OS; [4]", "value": "52% and 51%"}, {"measurement": "Population Hoechst High Intensity Objects (%)", "setting": "U2OS; [4]", "value": "3% and 5%"}, {"measurement": "Population Membrane Permeable-Phenotype (%)", "setting": "U2OS; [4]", "value": "8% and 10%"}, {"measurement": "Population Mitotic Cells (%)", "setting": "U2OS; [4]", "value": "11% and 20%"}, {"measurement": "Population Normal (%)", "setting": "U2OS; [4]", "value": "97% and 94%"}, {"measurement": "Population Pyknosed Nuclei (%)", "setting": "U2OS; [4]", "value": "9% and 20%"}, {"measurement": "Population Tubulin-Different-Phenotype (%)", "setting": "U2OS; [4]", "value": "4% and 5%"}, {"measurement": "Total Cell Count", "setting": "U2OS; [4]", "value": "200 and 76"}, {"measurement": "Population Apoptotic (%)", "setting": "U2OS; [5]", "value": "85% and 91%"}, {"measurement": "Population Fragmented Nuclei (%)", "setting": "U2OS; [5]", "value": "37% and 24%"}, {"measurement": "Population Healthy Nuclei (%)", "setting": "U2OS; [5]", "value": "56% and 64%"}, {"measurement": "Population Hoechst High Intensity Objects (%)", "setting": "U2OS; [5]", "value": "4% and 10%"}, {"measurement": "Population Membrane Permeable-Phenotype (%)", "setting": "U2OS; [5]", "value": "46% and 47%"}, {"measurement": "Population Mitochondria Different-Phenotype (%)", "setting": "U2OS; [5]", "value": "36% and 51%"}, {"measurement": "Population Mitotic Cells (%)", "setting": "U2OS; [5]", "value": "14% and 8%"}, {"measurement": "Population Normal (%)", "setting": "U2OS; [5]", "value": "95% and 89%"}, {"measurement": "Population Pyknosed Nuclei (%)", "setting": "U2OS; [5]", "value": "6% and 11%"}, {"measurement": "Population Tubulin-Different-Phenotype (%)", "setting": "U2OS; [5]", "value": "46% and 61%"}, {"measurement": "Total Cell Count", "setting": "U2OS; [5]", "value": "237 and 118"}, {"measurement": "Population Apoptotic (%)", "setting": "U2OS; [6]", "value": "96% and 94%"}, {"measurement": "Population Fragmented Nuclei (%)", "setting": "U2OS; [6]", "value": "43% and 40%"}, {"measurement": "Population Healthy Nuclei (%)", "setting": "U2OS; [6]", "value": "43% and 33%"}, {"measurement": "Population Hoechst High Intensity Objects (%)", "setting": "U2OS; [6]", "value": 7, "unit": "%"}, {"measurement": "Population Membrane Permeable-Phenotype (%)", "setting": "U2OS; [6]", "value": "10% and 16%"}, {"measurement": "Population Mitochondria Different-Phenotype (%)", "setting": "U2OS; [6]", "value": "10% and 25%"}, {"measurement": "Population Mitotic Cells (%)", "setting": "U2OS; [6]", "value": "4% and 5%"}, {"measurement": "Population Normal (%)", "setting": "U2OS; [6]", "value": 92, "unit": "%"}, {"measurement": "Population Pyknosed Nuclei (%)", "setting": "U2OS; [6]", "value": "13% and 25%"}, {"measurement": "Population Tubulin-Different-Phenotype (%)", "setting": "U2OS; [6]", "value": "6% and 16%"}, {"measurement": "Total Cell Count", "setting": "U2OS; [6]", "value": "200 and 77"}, {"measurement": "Population Apoptotic (%)", "setting": "U2OS; [1]", "value": "88% and 95%"}, {"measurement": "Population Fragmented Nuclei (%)", "setting": "U2OS; [1]", "value": "37% and 30%"}, {"measurement": "Population Healthy Nuclei (%)", "setting": "U2OS; [1]", "value": "50% and 49%"}, {"measurement": "Population Hoechst High Intensity Objects (%)", "setting": "U2OS; [1]", "value": "11% and 12%"}, {"measurement": "Population Membrane Permeable-Phenotype (%)", "setting": "U2OS; [1]", "value": "34% and 43%"}, {"measurement": "Population Mitochondria Different-Phenotype (%)", "setting": "U2OS; [1]", "value": "40% and 54%"}, {"measurement": "Population Mitotic Cells (%)", "setting": "U2OS; [1]", "value": "12% and 4%"}, {"measurement": "Population Normal (%)", "setting": "U2OS; [1]", "value": "88% and 87%"}, {"measurement": "Population Pyknosed Nuclei (%)", "setting": "U2OS; [1]", "value": "12% and 20%"}, {"measurement": "Population Tubulin-Different-Phenotype (%)", "setting": "U2OS; [1]", "value": "37% and 61%"}, {"measurement": "Total Cell Count", "setting": "U2OS; [1]", "value": "229 and 128"}, {"measurement": "Population Apoptotic (%)", "setting": "U2OS; [2]", "value": "95% and 100%"}, {"measurement": "Population Fragmented Nuclei (%)", "setting": "U2OS; [2]", "value": "56% and 59%"}, {"measurement": "Population Healthy Nuclei (%)", "setting": "U2OS; [2]", "value": "22% and 11%"}, {"measurement": "Population Hoechst High Intensity Objects (%)", "setting": "U2OS; [2]", "value": "16% and 12%"}, {"measurement": "Population Membrane Permeable-Phenotype (%)", "setting": "U2OS; [2]", "value": 30, "unit": "%"}, {"measurement": "Population Mitochondria Different-Phenotype (%)", "setting": "U2OS; [2]", "value": "14% and 20%"}, {"measurement": "Population Mitotic Cells (%)", "setting": "U2OS; [2]", "value": "4% and 0%"}, {"measurement": "Population Normal (%)", "setting": "U2OS; [2]", "value": "83% and 87%"}, {"measurement": "Population Pyknosed Nuclei (%)", "setting": "U2OS; [2]", "value": "21% and 28%"}, {"measurement": "Population Tubulin-Different-Phenotype (%)", "setting": "U2OS; [2]", "value": "26% and 10%"}, {"measurement": "Total Cell Count", "setting": "U2OS; [2]", "value": "227 and 99"}, {"measurement": "Population Apoptotic (%)", "setting": "U2OS; [3]", "value": "94% and 96%"}, {"measurement": "Population Fragmented Nuclei (%)", "setting": "U2OS; [3]", "value": "47% and 50%"}, {"measurement": "Population Healthy Nuclei (%)", "setting": "U2OS; [3]", "value": "31% and 25%"}, {"measurement": "Population Hoechst High Intensity Objects (%)", "setting": "U2OS; [3]", "value": "21% and 23%"}, {"measurement": "Population Membrane Permeable-Phenotype (%)", "setting": "U2OS; [3]", "value": "43% and 65%"}, {"measurement": "Population Mitochondria Different-Phenotype (%)", "setting": "U2OS; [3]", "value": "45% and 34%"}, {"measurement": "Population Mitotic Cells (%)", "setting": "U2OS; [3]", "value": "5% and 4%"}, {"measurement": "Population Normal (%)", "setting": "U2OS; [3]", "value": "78% and 76%"}, {"measurement": "Population Pyknosed Nuclei (%)", "setting": "U2OS; [3]", "value": "21% and 24%"}, {"measurement": "Population Tubulin-Different-Phenotype (%)", "setting": "U2OS; [3]", "value": "45% and 65%"}, {"measurement": "Total Cell Count", "setting": "U2OS; [3]", "value": "223 and 134"}]}
